The test system of data set [1] is MS2 coat protein. As to the kind of experiment: apparent Kd, MS2 coat protein; higher = weaker binding; RNA-MaP array. In short, it runs like this:
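Binding of fluorescently labeled MS2 coat protein, at 1.5 nM to 3 μM and room temperature, was measured with or without input ligand on designed RNAs transcribed on an Illumina sequencing chip from sequenced DNA templates. Apparent Kd was defined as the median of per-cluster binding-curve fits. No design measured on fewer than 10 clusters was kept.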

Data set [2] deals with MS2 coat protein. As to the kind of experiment: apparent Kd, MS2 coat protein; higher = weaker binding; RNA-MaP array; FMN 200 µM where present. To be noted: designed as: ON switch for flavin mononucleotide. Put shortly:
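Green signal from SNAP-549-labelled MS2 coat protein was normalised to red-channel RNA signal and to the median Fmax of control clusters. The protein was titrated from 0.7 or 1.5 nM, doubling to 3 µM, without and then with constant ligand, over designs transcribed by stalled E. coli RNA polymerase on Illumina sequencing-chip clusters, in 100 mM Tris-HCl pH 7.5, 80 mM KCl, 4 mM MgCl2, BSA, DTT, yeast tRNA and Tween-20. The apparent Kd is the median of filtered per-cluster binding-curve fits.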

Where [3] appears, read: designed as: OFF switch for flavin mononucleotide, no ligand.
The mark [4] stands for this setting: ligand present: flavin mononucleotide, designed as: OFF switch for flavin mononucleotide.
Setting [5] is: designed as: ON switch for flavin mononucleotide, no ligand.
The mark [6] stands for this setting: ligand present: flavin mononucleotide, designed as: ON switch for flavin mononucleotide.

On to “ACAUACGAACGAGGAUAUCUCCACAUGAGGAUCACCCAUGUUUGGGUCCGAUAGUAGCGUGCAAAAGAGAAGGCGUGUACAUCC”, for which the “apparent Kd” value was found to be 22.8 nM with MS2 coat protein [1] (setting [3]) and 25.5 nM in the data set on MS2 coat protein [1] (setting [4]).
For “GGGAAACAUGAGGAUCACCCAUGUGUACAUAAGUAAGGAUAUAGAAGAGGUGACAGUGGUCUAGAAGGUACAACAC”, the “apparent Kd” value in the data set with MS2 coat protein [1] (setting [5]) turned out to be 65.6 nM; in the data set with MS2 coat protein [1] (setting [6]), 46.4 nM.
For “UUCUUGUCAGGAUAUGGCCCAGAGUCUAAGGCACCGAACGGCCAGAAGGGACAUGAGGAUCACCCAUGUAUCCU”, the “apparent Kd” value in the data set with MS2 coat protein [1] (setting [3]) turned out to be 16.3 nM; in the data set with MS2 coat protein [1] (setting [4]), 82.8 nM.
On to “CACAAACCAGAGAAGGCCCUAAGAGUAUAGAGAAUACGAAACAUGAGGAUCACCCAUGUCAUAUGGGAGGAUAUCAACAAGAUU”, for which the “apparent Kd” value with MS2 coat protein [1] (setting [5]) stood at 135 nM; in the data set on MS2 coat protein [1] (setting [6]), 11.3 nM.
With “UAAAGAUGUGCAGGAUAUUAGAAACGGCGGGAACUUAAAUUCAAACAUGAGGAUCACCCAUGUAAUAAGAAGGGCAAACUAAGA”, the “apparent Kd” value in the data set on MS2 coat protein [1] (setting [3]) was found to be 15.9 nM; in the data set with MS2 coat protein [1] (setting [4]), 20.6 nM.
In the case of “GGACCAAGGAGGGAGGAUAUCACAUACAAAACAUGAGGAUCACCCAUGUAGAAGAGACAAGAUACAGAGAAGGCCCAGAAAUAAAA”, the figures for the “apparent Kd” value with MS2 coat protein [1] (setting [5]) and in the data set with MS2 coat protein [1] (setting [6]) were 14 nM and 9.27 nM, respectively.
Turning to “UAACCGUGAGGAUAUACAUGAGGAUCACCCAUGUGGUUUUGCUGCGCACAUACUUUAUGUAGAAGGCACAACUG”, the “apparent Kd” value with MS2 coat protein [1] (setting [3]) stood at 50 nM; with MS2 coat protein [1] (setting [4]) it was 59.9 nM.
In the same order, the values of “AAUCAGAAAGGAUAUACAAGGAUUUUAUAUAGCACUGCUGGACAUGAGGAUCACCCAUGUAGAAGGUUCGCCCU” are 11.3 nM and 9.51 nM.
As to “UAAUUCAGGGAGAAGGUCUGAUCGUAACAUGCAGAAGGAUAUCCCAAUAACAUGAGGAUCACCCAUGUUUUGUUAUGCGUCAAC”, the “apparent Kd” value was 83 nM in the data set on MS2 coat protein [1] (setting [5]) and 19.8 nM with MS2 coat protein [1] (setting [6]).
On to “AUCUGGUUACAAGGAUAUCCAAUGUAAACAAUAGGAGAAGGAGUGAAAAGACCUAGGAAAACAUGAGGAUCACCCAUGUAAUUA”, for which the “apparent Kd” value with MS2 coat protein [1] (setting [5]) turned out to be 111 nM; in the data set on MS2 coat protein [1] (setting [6]), 39.1 nM.
Regarding “AGAUCACAUGAGGAUCACCCAUGUCAGGAACUAAGGUACGCUAGAAGGCCGGAUAUGCGGGAAGCGGAGGAUAUAGCAAGCAUC”, the “apparent Kd” value came out at 40.8 nM in the data set on MS2 coat protein [1] (setting [5]) and 19.6 nM in the data set with MS2 coat protein [1] (setting [6]).
On to “UGAUCAGAACAGAAGGAGUAGUCUGCCUUGCUACUAGGAUAUGUUACAUGAGGAUCACCCAUGUGUUUAGGAUUGCCAUAAAGG”, for which the entries for the “apparent Kd” value in the data set on MS2 coat protein [1] (setting [5]) and with MS2 coat protein [1] (setting [6]) were 13.1 nM and 9.08 nM, respectively.
Regarding “GCUCAGGAAGGAUAUACUGAAGCUAACAUGAGGAUCACCCAUGUCCUAGGUAAGUAUCUGGUAGAAGGUCCGCGUA”, the “apparent Kd” value in the data set with MS2 coat protein [1] (setting [3]) came out at 24.9 nM; with MS2 coat protein [1] (setting [4]), 32.5 nM.
Take “UCUAAACAUGAGGAUCACCCAUGUGAUUUACUCGCAGGAUAUGAGAGCUUGCACACGCAAUCAGAAGGGCGUCGAA”: the “apparent Kd” value in the data set with MS2 coat protein [1] (setting [5]) was 36.6 nM; in the data set with MS2 coat protein [1] (setting [6]), 28.7 nM.
With “AAUGACGCGAAGAAGGACUGAUACCAGCUAAAAGUAGGAUAUUCUGAACGUGGACGGUUUACAUGAGGAUCACCCAUGUAUGAA”, the “apparent Kd” value in the data set on MS2 coat protein [1] (setting [3]) amounted to 9.29 nM; with MS2 coat protein [1] (setting [4]), 9.01 nM.
In the same order, the values of “GAUCAACAUGAGGAUCACCCAUGUCAGGAUAUGCAGACAGUCUUUACGUCAGUCGUAAGCAGAAGGGACUACGG” are 52.5 nM and 69.6 nM.
As for “GGAAGUCAAGGAUAUACAUGAGGAUCACCCAUGUCAGGUGCCAAUUAUGUUCUAUAGUGUAGAAGGUGACAAUG”, the “apparent Kd” value came out at 112 nM in the data set with MS2 coat protein [1] (setting [3]) and 183 nM with MS2 coat protein [1] (setting [4]).
Turning to “GACUUGCAAGAGAAGGCGGCCACCAAUCAUCGGAGUGUAAACUCUACAUGAGGAUCACCCAUGUCCGAGGAUAUCUUCAUCAGU”, the figures for the “apparent Kd” value with MS2 coat protein [1] (setting [5]) and with MS2 coat protein [1] (setting [6]) were 59.9 nM and 69.8 nM, respectively.
In the case of “AUAGAGGAAGGAUAUACAUGAGGAUCACCCAUGUAACGAAGUAGUUGGAUGCCAUGAAGUAGAAGGUCCAGAUG”, the “apparent Kd” value in the data set with MS2 coat protein [1] (setting [3]) came out at 14.5 nM; in the data set on MS2 coat protein [1] (setting [4]) it was 13.6 nM.
For “GACACCGGUAUGGAGGAUAUGGGAGACAGUACAUGAGGAUCACCCAUGUCGUUAAGAAGAUAUCACCAGAAGGCCACUCGGUCGAG”, the “apparent Kd” value was determined as 13.5 nM in the data set on MS2 coat protein [1] (setting [5]) and 9.63 nM in the data set with MS2 coat protein [1] (setting [6]).
“AACAAGUAGGAGAAGGUAGAUGAGACUGUGCACUAAGGAUAUCCAUACAUGAGGAUCACCCAUGUCUGGACUAGUAUAUGGACA”: the “apparent Kd” value was 5.74 nM in the data set on MS2 coat protein [1] (setting [3]) and 5.69 nM in the data set with MS2 coat protein [1] (setting [4]).
Take “GAACAUCGAGGAUAUACAUGAGGAUCACCCAUGUAUUAGAGGGUGCCCUAGCUCAAAAGUAGAAGGCGACAGGU”: the “apparent Kd” value in the data set with MS2 coat protein [1] (setting [3]) is 9.8 nM; in the data set with MS2 coat protein [1] (setting [4]) it was 12.7 nM.
On to “AAUACAUGAGGAUCACCCAUGUGCAUUGUUUAAGAGGAAGCACAGGAUAUGCAGCCAAUCGGUUAGCAGAAGGGUGACUUCAAC”, for which the “apparent Kd” value in the data set on MS2 coat protein [2] (no ligand) worked out at 85.2 nM; in the data set on MS2 coat protein [2] (ligand present: flavin mononucleotide) it was 81.6 nM.
